Data taken from ChEMBL document CHEMBL1131490, “1,4-Cyclohexanecarboxylates: potent and selective inhibitors of phosophodiesterase 4 for the treatment of asthma” (J Med Chem, 1998).

What was measured:
Phosphodiesterase 4 = Phosphodiesterase 4 (Homo sapiens, UniProt P27815+Q08499+Q07343+Q08493); test: Inhibition activity against human monocyte derived PDE4 catalytic activity (LPDE4); assay type: protein assay
Cavia porcellus [1] = test: Antigen-induced bronchoconstriction in guinea pigs after iv administration 10 min pre-treatment; assay type: functional; details: read-out: ID50 (the source's name)
In short: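 Anesthetized guinea pigs, compound given intravenously, with bronchoconstriction provoked by antigen challenge.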

[2] = The value for hypothermia against antigen provocation (po); details: in vivo
Cavia porcellus [3] = test: Antigen-induced bronchoconstriction in guinea pigs after peroral administration 1 hour pre-treatment; assay type: functional; details: po, read-out: ID50 (the source's name)
Mus musculus [4] = test: Reversal of reserpine-induced hypothermia in the mouse on peroral administration; assay type: functional; details: po
Canis familiaris [5] = test: Emetic effect in dogs by intravenous administration; assay type: functional; details: Canis lupus familiaris
Mus musculus [6] = species on record: Mus musculus; test: Inhibition of lipopolysaccharide (LPS)-induced TNF alpha generation in mouse; assay type: functional; details: read-out: ID50 (the source's name)
In short: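 Human monocytes adoptively transferred into mice, then LPS challenge. Compound dosed orally; human TNFα generation measured. ID50 taken from the mean response of three to eight animals.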

Mus musculus [7] = species on record: Mus musculus; test: Reversal of reserpine-induced hypothermia in the mouse; assay type: functional
Homo sapiens = species on record: Homo sapiens; test: (§1) Inhibition of lipopolysaccharide (LPS)-induced TNF alpha release by human monocytes; assay type: functional
Oryctolagus cuniculus = species on record: Oryctolagus cuniculus; test: Stimulation of acid secretion from rabbit parietal glands; assay type: functional
[8] = as §1; assay type: functional
Canis familiaris [9] = species on record: Canis familiaris; test: Emetic effect in dogs; assay type: functional; details: Canis lupus familiaris
Mus musculus [10] = species on record: Mus musculus; test: Reversal of reserpine-induced hypothermia in mouse by peroral dose; assay type: functional; details: po

| SMILES | IC50 (Phosphodiesterase 4) [nM] | ED50 (Cavia porcellus [1]) [mg/kg] | also measured |
| --- | --- | --- | --- |
| COc1ccc(C2(C(N)=O)CCC(=O)CC2)cc1OC1CCCC1 | 320 | – | – |
| COc1ccc([C@@H]2CC(=O)N(Cc3ccc(N)cc3)C2)cc1OC1CCCC1 | 195 | 10 | – |
| COc1ccc(C2CCC(C(=O)O)CC2)cc1OC1CCCC1 (stereo not given) | 1200 | – | – |
| COc1ccc(C2CCC(=O)CC2)cc1OC1CCCC1 | 120 | – | – |
| COc1ccc(C2CCC(C(=O)O)C2)cc1OC1CCCC1 (stereo not given) | 1200 | 0.5 | selectivity ratio [2]: 0.17; ED50 (Cavia porcellus [3]): 3 mg/kg; ED50 (Mus musculus [4]): 0.5 mg/kg |
| COc1ccc(C2(CO)CCC(=O)CC2)cc1OC1CCCC1 | 2500 | – | – |
| C#CC1(c2ccc(OC)c(OC3CCCC3)c2)CCC(=O)CC1 | 80 | – | – |
| COc1ccc(C2CCC(=O)C2)cc1OC1CCCC1 (stereo not given) | 500 | – | – |
| COc1ccc(C2(C=O)CCC(=O)CC2)cc1OC1CCCC1 | 340 | – | – |
| COc1ccc(C2(C#N)CCC(=O)CC2)cc1OC1CCCC1 | 44 | – | – |
| COc1ccc(C2(C#N)CCC(c3nnn[nH]3)CC2)cc1OC1CCCC1 (stereo not given) | 740 | – | – |
| COc1ccc(C2CC(=O)N(Cc3ccc(N)cc3)C2)cc1OC1CCCC1 (stereo not given) | 52 | 0.5 | – |
| COc1ccc(C2(CF)CCC(=O)CC2)cc1OC1CCCC1 | 1180 | – | – |
| COc1ccc([C@]2(C#N)CC[C@@H](C(=O)O)CC2)cc1OC1CCCC1 (stereo in doubt; 1) [CILOMILAST] | – | 1.8 | ED50 (Canis familiaris [5]): 4.6 mg/kg; ED50 (Mus musculus [6]): 4.9 mg/kg; ED50 (Mus musculus [7]): 2.3 mg/kg; IC50 (Homo sapiens): 110 nM; EC50 (Oryctolagus cuniculus): 800 nM |
| COc1ccc([C@@H]2CNC(=O)C2)cc1OC1CCCC1 [(-)-ROLIPRAM] | – | 0.2 | ED50 (Mus musculus [6]): 5.1 mg/kg; ED50 (Cavia porcellus [3]): 2 mg/kg; IC50 [8]: 70 nM; ED50 (Mus musculus [4]): 0.2 mg/kg; ED50 (Canis familiaris [9]): 0.04 mg/kg; EC50 (Oryctolagus cuniculus): 4 nM |
| COc1ccc([C@H]2CNC(=O)C2)cc1OC1CCCC1 [S-ROLIPRAM] | – | 0.2 | ED50 (Cavia porcellus [3]): 2 mg/kg; ED50 (Mus musculus [10]): > 10 mg/kg |
